For 9 compounds, EC50 and IC50 results are on record in ChEMBL document CHEMBL1158991, “Cytotoxic and antimalarial constituents of the roots of Eurycoma longifolia” (J Nat Prod, 1991).

One assay concerns KB. Put plainly: Cytotoxicity against human KB cells. The class given is functional. The conditions noted are these: read-out: ED50 (the source's name).
Assay [1] can be described thus: Cytotoxicity against human KBV1 cells. The conditions noted are these: KB-V1, read-out: ED50 (the source's name). The class given is functional.
Assay [2] in a line: Cytotoxicity against human fibrosarcoma cells. The conditions noted are these: Fibrosarcoma cell, read-out: ED50 (the source's name). The class given is functional.
Assay [3] can be described thus: Cytotoxicity against human melanoma cells. The class given is functional. The conditions noted are these: Melanoma cell, read-out: ED50 (the source's name).
Assay [4] can be described thus: Cytotoxicity against human lung cancer cells. The class given is functional. The conditions noted are these: Cancer cell lines, read-out: ED50 (the source's name).
Assay [5] is described as follows: Cytotoxicity against human breast cancer cells. Type of assay: functional. The conditions noted are these: Cancer cell lines, read-out: ED50 (the source's name).
Assay [6] in a line: Cytotoxicity against human colon cancer cells. The class given is functional. The conditions noted are these: Cancer cell lines, read-out: ED50 (the source's name).
Another assay concerns P388. Put plainly: Cytotoxicity against mouse P388 cells. The class given is functional. The conditions noted are these: read-out: ED50 (the source's name).
For assay [7], the system named is Plasmodium falciparum. Put plainly: Antimalarial activity against Plasmodium falciparum D6 in human erythrocytes after 24 hrs by [3H]hypoxanthine uptake. The class given is functional, organism-based. Summed up:
(§1)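 P. falciparum (D-6 chloroquine-sensitive, W-2 chloroquine-resistant) kept in type A+ human erythrocytes, RPMI-1640 with 32 mM NaHCO3, 35 mM HEPES and 10% heat-inactivated A+ plasma, 5% O2/5% CO2/90% N2, 37°. Assay: 0.5–1.0% parasitemia, 1.0% hematocrit, triplicates over 7-5000 ng/ml, 24 h. Then 0.5 µCi [3H]-hypoxanthine added for a further 18-24 h. Uninfected-cell dpm subtracted. IC50 by linear regression.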

The subject of assay [8] is Plasmodium falciparum. The assay is described as follows: Antimalarial activity against Plasmodium falciparum W2 in human erythrocytes after 24 hrs by [3H]hypoxanthine uptake. Type of assay: functional, organism-based. Put shortly:
as §1

≈ marks a conversion by molar mass, not a printed value.

On to `O=c1ccc2nccc3c4ccc(O)cc4n1c23`, for which the EC50 in the assay on KB was 2 µg/mL (≈ 8.47 µM); in [1], more than 20 µg/mL; in [2], 3.5 µg/mL (≈ 14.8 µM); in assay [3] it was 5.4 µg/mL (≈ 22.9 µM); in assay [4], 3.8 µg/mL (≈ 16.1 µM); in assay [5] it was 2.6 µg/mL (≈ 11 µM). Besides, the values for the EC50 (in [6]; in the assay on P388) were 4.8 µg/mL (≈ 20.3 µM) and 1.5 µg/mL (≈ 6.35 µM), respectively.
In the case of `COc1ccc2c3cc[n+]([O-])c4ccc(=O)n(c2c1)c34`, the EC50 was 3.8 µg/mL (≈ 14.3 µM) in the assay on KB; more than 20 µg/mL in [1]; 4.5 µg/mL (≈ 16.9 µM) in [2]; 6.5 µg/mL (≈ 24.4 µM) in [3]; 5.2 µg/mL (≈ 19.5 µM) in assay [4]; 6 µg/mL (≈ 22.5 µM) in assay [5]. The results for the EC50 (in assay [6]; in the assay with P388) were 8.1 µg/mL (≈ 30.4 µM) and 11.7 µg/mL (≈ 43.9 µM), respectively.
For `O=c1ccc2c3c(cc[n+]2[O-])c2ccc(O)cc2n13`, the EC50 was 4.8 µg/mL (≈ 19 µM) in the assay on KB; more than 20 µg/mL in assay [1]; 4.9 µg/mL (≈ 19.4 µM) in [2]; 7 µg/mL (≈ 27.8 µM) in [3]; 5.1 µg/mL (≈ 20.2 µM) in [4]; 3.5 µg/mL (≈ 13.9 µM) in assay [5]. Besides, the EC50 in assay [6] was 7.5 µg/mL (≈ 29.7 µM); with P388 it was 12 µg/mL (≈ 47.6 µM).
Turning to `COc1ccc2c3ccnc4ccc(=O)n(c2c1)c43`, in the assay on P388, the EC50 came to 1.4 µg/mL (≈ 5.59 µM).
As for `COc1ccc2c(c1)[nH]c1c(CCC(=O)O)nccc12`, the IC50 was determined as 3.14 µg/mL (≈ 11.6 µM) in the assay with Plasmodium falciparum [7] and 2.98 µg/mL (≈ 11 µM) in the assay on Plasmodium falciparum [8].
On to `C[C@@H]1CC[C@H]2[C@@H](C)C(=O)O[C@@H]3O[C@@]4(C)CC[C@@H]1[C@]32OO4` [ARTEMISININ], for which the half-maximal inhibitory concentration (IC50) in the assay with Plasmodium falciparum [7] worked out at 0.0027 µg/mL (≈ 0.00956 µM); in the assay with Plasmodium falciparum [8] it was 0.0018 µg/mL (≈ 0.00638 µM).
Turning to `C=C1[C@@H](O)[C@@]2(O)OC[C@]34[C@H]2[C@@]2(C)[C@H](O)C(=O)C=C(C)[C@@H]2C[C@H]3OC(=O)[C@H](O)[C@@]14O` [EURYCOMANONE], the EC50 worked out at 1.9 µg/mL (≈ 4.65 µM) in the assay on KB; 0.8 µg/mL (≈ 1.96 µM) in assay [1]; 0.2 µg/mL (≈ 0.49 µM) in assay [2]; 8.2 µg/mL (≈ 20.1 µM) in assay [3]; 14.3 µg/mL (≈ 35 µM) in assay [4]; 1.1 µg/mL (≈ 2.69 µM) in [5]. Besides, the EC50 in [6] is 1.2 µg/mL (≈ 2.94 µM); with P388, more than 20 µg/mL. Also, the figures for the IC50 in the assay on Plasmodium falciparum [7] and in the assay with Plasmodium falciparum [8] were 0.0477 µg/mL (≈ 0.117 µM) and 0.0481 µg/mL (≈ 0.118 µM), respectively.
With `OC(c1cc(C(F)(F)F)nc2c(C(F)(F)F)cccc12)C1CCCCN1` (configuration not stated) [MEFLOQUINE], it took 0.0095 µg/mL (≈ 0.0251 µM) to reach half-maximal inhibition with Plasmodium falciparum [7] (IC50).
Regarding `C=C[C@H]1CN2CC[C@H]1C[C@H]2[C@H](O)c1ccnc2ccc(OC)cc12` [QUININE], the IC50 amounted to 0.0194 µg/mL (≈ 0.0598 µM) with Plasmodium falciparum [7] and 0.114 µg/mL (≈ 0.353 µM) in the assay with Plasmodium falciparum [8].

One may read the IC50 as the concentration that inhibits the measured activity by half. Read a high IC50 as weaker potency.
